# NadD block: NadD (S. aureus) enzyme inhibition | inhibition, % at 20 µM | 0.78% of 360,000 active | purified NadD enzyme, colorimetric absorbance read-out; in the data active = inhibition above about 26%
# rCAG RNA binder: binds r(CAG) RNA repeats | r(CAG) RNA repeat, TO-PRO-1 dye displacement fluorescence | 1.3% of 370,000 active | inhibition, % at 3 µM | AID 651821;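 active = inhibition above the plate cutoff, the mean of all test compounds on that plate plus 3 SD, cut at about 35% in these data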;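 also: higher means more dye released from RNA so lower well fluorescence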
# core dimer inh: HCV core protein dimerization inhibition; TR-FRET GST/Flag-core106 dimerization, 1536-well; inhibition, % at 5 µM; 0.33% of 300,000 active;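 active = inhibition above the mean of all tested compounds plus 3 SD, set per screening campaign, cut at about 45% in these data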
#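 Assay system: tagged HCV core106 pair (GST and Flag); medium: KF-containing HEPES buffer, pH 7.45, DTT, CHAPS, BSA; also added: Eu donor and XL665 acceptor anti-tag antibodies; dosing: 5 µM single dose; timing: compound-protein-antibody incubation 4 h at 22.5 °C; signal: TR-FRET 671 and 617 nm emission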
# ABHD5 PLIN5 PPI: ABHD5-PLIN5 protein interaction inhibition | Q00G26+Q8WTS1 | Split G. princeps luciferase complementation, luminescence, 4 h | inhibition, % at 4 µM | 0.78% of 360,000 active | AID 602281;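 active = inhibition above the mean inhibition across every tested compound plus 3 SD, cut at about 22% in these data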
# ABHD5 PLIN5 conf: confirmation of human ABHD5-PLIN5 interaction inhibitors. biochemical ABHD5-PLIN5 interaction, luminescence. 67% of 2,200 active. shares compounds with ABHD5 PLIN5 PPI. inhibition, % at 4 µM; in the data active = inhibition above about 23%
# HNF4 counter: active in HNF4 split-luciferase counter-screen for ABHD5-PLIN5 inhibitors; shares compounds with ABHD5 PLIN5 PPI; inhibition, % at 4 µM; AID 651674; 77% of 2,200 active; HNF4 dimerization, luminescence, biochemical;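 active = mean inhibition across replicate wells exceeding the computed hit threshold, cut at about 13% in these data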;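 also: light from luciferase halves that rejoin when HNF4 fusion proteins dimerize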
# Target sequence (P41235 whole entry, looked up, the tested form may be a part): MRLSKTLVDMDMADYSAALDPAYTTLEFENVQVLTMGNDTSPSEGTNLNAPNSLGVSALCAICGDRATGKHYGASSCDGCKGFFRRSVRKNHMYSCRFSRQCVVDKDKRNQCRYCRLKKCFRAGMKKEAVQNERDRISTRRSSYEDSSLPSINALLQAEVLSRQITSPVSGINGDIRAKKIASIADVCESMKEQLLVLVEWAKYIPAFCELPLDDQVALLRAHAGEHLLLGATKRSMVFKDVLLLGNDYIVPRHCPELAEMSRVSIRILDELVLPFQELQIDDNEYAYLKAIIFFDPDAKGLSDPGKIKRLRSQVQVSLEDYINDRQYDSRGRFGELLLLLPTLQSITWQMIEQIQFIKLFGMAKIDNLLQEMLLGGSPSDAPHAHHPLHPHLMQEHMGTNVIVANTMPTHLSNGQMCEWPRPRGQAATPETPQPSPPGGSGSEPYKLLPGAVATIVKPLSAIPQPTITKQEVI
# Hits are given with their value; – = inactive; · = no result shown; ! = not active in a repeat. Only some compounds are listed: those with a hit (about 2.6% of all), similar ones and a draw of the others.
SMILES,NadD block,rCAG RNA binder,core dimer inh,ABHD5 PLIN5 PPI,ABHD5 PLIN5 conf,HNF4 counter
COc1ccc2c(C#CCCO)c(-c3ccc(S(C)(=O)=O)cc3)sc2c1,–,–,·,30.4,–,–
CC1(C)OC(C)(C)C(=N/O)/C1=N\N,·,–,·,·,·,·
O=C(/C=C/c1ccccc1)c1ccccc1,–,–,–,35,82,76
CCCCn1c(=NC(=O)c2ccco2)c(C(=O)OCC)cc2c(=O)n3cccc(C)c3nc21,–,–,–,36.5,–,14.4
CCCN(CC1CC1)C(=O)CNc1nnnn1-c1ccccc1,·,–,·,·,·,·
Cc1ccc(C)c(S(=O)(=O)C(C#N)c2nc3ccccc3nc2N2CCCC2)c1 (centres undefined),–,–,–,–,·,·
CCCCCNC(=O)C(c1ccc(C#N)cc1)n1c(=O)c(-c2ccco2)nc2ccccc21 (centres undefined),·,–,·,75.2,43.8,–
Cc1ccccc1C(=O)Nc1nnc(S(=O)(=O)N(C)Cc2ccco2)s1,–,–,–,–,·,·
Cc1cc(NC(=O)Nc2ccc(F)cc2F)n(C)n1,–,–,–,43.5,–,–
COc1ccc(/C=N\NC(=O)Cc2cccn2C)cc1OCc1ccccc1,·,–,·,·,·,·
CC(C)(C)c1ccc(-c2nnc(SCC(=O)Nc3ccccc3-c3ccccc3)n2Cc2ccco2)cc1,·,–,·,·,·,·
O=C(NN1C(=O)/C(=C/c2ccc(O)cc2)SC1=S)c1cccc(O)c1,–,–,–,–,·,·
Cc1ccccc1N1C(=O)CC(Sc2nnc(-c3ccccc3)o2)C1=O (centres undefined),–,–,–,35.0,59.8,98.2
O=C(/C=C/c1ccccc1)/C=C/c1ccccc1,–,–,–,74,99,92
CN1CCN(C(=S)c2cn(Cc3ccc(Br)cc3)c3ccccc23)CC1,–,–,–,27.6,–,–
CC(C)c1ccc(N2C=Nc3ccc(C(C)C)cc3C2)cc1,–,–,–,36.5,24.2,–
Cc1cccc2sc(N(CCCN(C)C)C(=O)c3ccc(Cl)s3)nc12,–,–,–,25.3,–,–
COC(C/C=C\C(=O)COCc1ccccc1)OC,·,·,–,·,·,·
COC1OC(COCc2ccccc2)C2OC(C)(C)OC2C1O (centres undefined),·,–,·,·,·,·
CCc1c(C)sc(NC(=O)c2cccs2)c1C#N,–,–,–,23.6,–,–
CCCCCC[C@@H](CCCc1ccccc1OC)CN(CCCC)S(C)(=O)=O,·,–,·,·,·,·
COC(=O)[C@]12CCCCC=C1N(CCc1ccc(OC)c(OC)c1)C(=O)[C@H](CC(=O)NCC13CC4CC(CC(C4)C1)C3)C2,·,–,·,–,·,·
CCOC(=O)Nc1ccc2c(c1)N(C(=O)N1CCN(C)CC1)c1ccccc1S2,–,–,–,–,·,·
N#Cc1ccc(/C=C/C(=O)c2ccccc2)cc1,–,–,–,83,100,105
Cc1c(C(=O)N/N=C/c2cccnc2)sc(=S)n1C,–,–,–,–,·,·
SMILES,NadD block,rCAG RNA binder,core dimer inh,ABHD5 PLIN5 PPI,ABHD5 PLIN5 conf,HNF4 counter
CCCNC(=O)c1nnsc1S(=O)c1ccc(Cl)cc1 (centres undefined),–,–,·,74.9,96.3,107.9
COC(C/C=C/C(=O)COCc1ccccc1)OC,–,–,·,24,46,43
CCc1nc2c(sc3nc4c(cc32)COC(C)(C)C4)c(=O)n1Cc1ccco1,–,–,–,28,–,36
COc1ccc(CC(=O)NC(C)(C)CC(C)=O)cc1OC,–,–,–,–,·,·
O=c1c(CO)cc(CO)cc(CO)c1O,–,–,–,–,·,·
COc1ccc(CC(=O)n2[nH]c(=O)cc(C)c2=O)cc1OC,–,–,–,41.8,64.6,86.6
O=S1(=O)c2ccc(Br)cc2OC[C@H](Cc2ccccc2)N1Cc1cn(Cc2ccc(F)cc2)nn1,·,–,·,·,·,·
Cc1ccc(-n2c(CCC(=O)O)ccc2-c2cccs2)cc1,–,–,–,–,·,·
CCOC(=O)Cn1c(=N)n(CCOc2ccc3ccccc3c2)c2ccccc21,–,–,–,25.1,–,–
CCOc1ccc(/C=C/C(=O)c2ccc(-c3ccccc3)cc2)cc1,–,–,–,–,·,·
NC(=O)c1cc2cc(Br)ccc2oc1=NCc1ccccc1,–,–,–,62,–,29
COc1ccc(S[C@]2(C(=O)N3CCCC3)CC(=O)N(C(=O)C3CC3)[C@@H]2c2ccc(OC)cc2)cc1,·,–,·,·,·,·
COC(=O)C1=C(C)N(C)C(=NCc2ccccc2C(F)(F)F)NC1c1cccc(F)c1 (centres undefined),·,–,·,·,·,·
Cc1ccc(S(=O)(=O)N2[C@@H](c3ccc(C#N)cc3)C(C(=O)O)=C[C@H]2C(C)(C)C)cc1,–,–,·,–,·,·
Cc1cccc(C)c1OCc1cn(CC(=O)c2ccc(O)cc2)nn1,–,–,·,45.0,65.9,36.8
C=CC(=O)N1c2ccccc2Sc2ccc(NC(=O)OCC)cc21,–,–,–,30.4,61.5,29.4
CCCc1nnc(NC(=O)c2nc(S(=O)(=O)Cc3ccc(C)cc3)ncc2Cl)s1,–,–,–,44.0,76.9,52.6
O=C(CCCC(=O)Nc1cccc(Br)c1)N/N=C/c1cc([N+](=O)[O-])ccc1O,–,–,–,–,·,·
Cc1c(C(C)c2ccccc2O)c2ccccc2n1C (centres undefined),·,–,·,·,·,·
O=C(Cn1c(=O)n(Cc2ccco2)c(=O)c2c3c(sc21)CCCC3)Nc1ccccc1,–,–,47.9,52.6,23.7,–
CC(=O)CC[C@@H]1CC[C@]2(CCCN(C(=O)C3CCCCC3)C2)O1,·,–,·,·,·,·
Cc1c(C(=O)N(Cc2ccco2)Cc2cccs2)oc2ccccc12,–,–,·,28.1,–,14.5
O=c1[nH]cc(C=NNc2ccccc2)c(=O)[nH]1,–,–,·,–,·,·
COc1cc2c(cc1OC)C(C)N(CCc1ccc(Cl)cc1)CC2 (centres undefined),–,–,–,24.0,23.9,–
CSCCC(NC(=O)c1ccco1)C(=O)NNC(=O)c1n[nH]c(=O)c2ccccc12 (centres undefined),–,–,·,66.2,–,–
CCOC(=O)/C(=C\c1cccc(O)c1)c1nc2sc(C)c(C)c2c(=O)[nH]1,–,–,–,52.8,84.7,79.8

# Assay outcomes (PubChem BioAssay)
